{"source": "paper PMC3105124", "about": "(Brain research, 2011)", "key": {"[1]": {"test_system": "L5/L6 spinal nerve ligated male Sprague Dawley rats", "assay": "Mechanical hypersensitivity", "assay_type": "in vivo, rat", "details": "for AUC, paw withdrawal threshold (mechanical): vehicle AUC=22.07 ± 3.02"}, "[2]": {"test_system": "L5/L6 spinal nerve ligated male Sprague Dawley rats", "assay": "Thermal hypersensitivity", "assay_type": "in vivo, rat", "details": "for AUC, paw withdrawal latency (thermal): vehicle AUC=55.52 ± 2.74; for effect on thermal hyperalgesia compared to vehicle or post injury baseline: morphine (10 mg), all time-points and total AUC"}, "[3]": {"test_system": "male Sprague Dawley rats", "assay_type": "in vivo, rat", "method_in_brief": "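CCK-8sulf (30 ng/0.5 μL, in water) went into the RVM 10 min before. Naloxone (10 mg/kg sc, saline) was given 20 min before. Radiant heat to the plantar hind paw gave withdrawal latency, compared with baseline.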"}, "[4]": {"test_system": "sham-operated male Sprague Dawley rats", "assay": "Thermal paw withdrawal latency in sham-operated animals, intrathecal", "assay_type": "in vivo, rat", "details": "45 min time point", "method_in_brief": "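Sham rats had the L5/L6 nerves exposed without ligation, then 5–7 days recovery. An intrathecal catheter ending at the lumbar cord was placed under ketamine/xylazine, with 5–7 days recovery. Test compound in 33% EtOH/water was injected in 5 μL with a 9 μL saline flush. Radiant heat was focused on the ipsilateral hind paw, and latencies were read blinded every 15 min for 60 min. In crossovers, vehicle rats were redosed ≥5 h later.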"}, "[5]": {"test_system": "L5/L6 spinal nerve ligated male Sprague Dawley rats", "assay_type": "in vivo, rat"}, "[6]": {"test_system": "male Sprague Dawley rats", "assay": "Rotarod test for motor impairment or sedation, intrathecal", "assay_type": "in vivo, rat", "details": "180 s cutoff"}, "[7]": {"molecular_target": "δ opioid receptor", "details": "read-out: Ki at the δ opioid receptor; ref Agnes et al., 2008; cited from earlier work"}, "[8]": {"molecular_target": "μ opioid receptor", "details": "read-out: Ki at the μ opioid receptor; ref Agnes et al., 2008; cited from earlier work"}, "[9]": {"molecular_target": "CCK-1 receptor", "details": "read-out: Ki at the CCK-1 receptor; ref Agnes et al., 2008; cited from earlier work"}, "[10]": {"molecular_target": "CCK-2 receptor", "details": "read-out: Ki at the CCK-2 receptor; ref Agnes et al., 2008; cited from earlier work"}, "[11]": {"test_system": "delta opioid receptor", "details": "ref Agnes et al., 2008; Hruby et al., 2003; cited from earlier work"}, "[12]": {"test_system": "mu opioid receptor", "details": "ref Agnes et al., 2008; Hruby et al., 2003; cited from earlier work"}, "[13]": {"molecular_target": "human δ opioid receptor (hDOR) (Homo sapiens, UniProt P41143)", "sequence (P41143 whole entry)": "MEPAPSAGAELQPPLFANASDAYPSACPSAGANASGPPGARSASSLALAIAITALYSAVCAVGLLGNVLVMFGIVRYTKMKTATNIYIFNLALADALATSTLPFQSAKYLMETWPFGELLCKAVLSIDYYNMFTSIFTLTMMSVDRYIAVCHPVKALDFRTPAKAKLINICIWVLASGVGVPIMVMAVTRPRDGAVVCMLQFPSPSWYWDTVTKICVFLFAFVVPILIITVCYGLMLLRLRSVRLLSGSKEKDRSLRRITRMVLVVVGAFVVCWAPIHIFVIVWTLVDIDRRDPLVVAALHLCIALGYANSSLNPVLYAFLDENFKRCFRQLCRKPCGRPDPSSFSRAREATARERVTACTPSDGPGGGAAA", "details": "ref Agnes et al., 2008, cited from earlier work"}, "[14]": {"molecular_target": "rat μ opioid receptor (MOR) (Rattus norvegicus, UniProt P33535)", "sequence (P33535 whole entry)": "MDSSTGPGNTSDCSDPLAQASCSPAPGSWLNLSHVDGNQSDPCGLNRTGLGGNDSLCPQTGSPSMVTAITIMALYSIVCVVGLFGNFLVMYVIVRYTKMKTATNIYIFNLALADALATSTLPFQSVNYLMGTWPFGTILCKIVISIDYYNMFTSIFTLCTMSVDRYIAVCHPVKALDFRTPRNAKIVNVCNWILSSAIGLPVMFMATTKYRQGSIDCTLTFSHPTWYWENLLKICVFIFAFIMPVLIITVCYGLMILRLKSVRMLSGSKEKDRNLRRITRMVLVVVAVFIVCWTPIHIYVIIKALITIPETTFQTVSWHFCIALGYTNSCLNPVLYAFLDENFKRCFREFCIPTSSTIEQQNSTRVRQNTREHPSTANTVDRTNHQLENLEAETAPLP", "details": "ref Agnes et al., 2008, cited from earlier work"}, "[15]": {"details": "30 μg/5μL intrathecal (gabapentin 30 μg)"}}, "note": "pEC50, pKi: −log10 of the molar value. Like-named read-outs stand apart in the source and are kept apart here. Marks after values point to notes of the source that are not given here."}
{"compound": "NCC1(CC(=O)O)CCCCC1", "note": "[gabapentin, reference compound]", "values": [{"measurement": "AUC, paw withdrawal threshold (mechanical)", "setting": "[1]; [15]", "value": "25.97 ± 6.68"}, {"measurement": "AUC, paw withdrawal latency (thermal)", "setting": "[2]; gabapentin (30 mg) intrathecal", "value": "104.72 ± 11.01"}, {"measurement": "effect on thermal hyperalgesia compared to vehicle or post injury baseline", "setting": "[2]; gabapentin (30 mg) intrathecal", "value": "significant efficacy"}]}
{"compound": "CN1CC[C@]23c4c5ccc(O)c4O[C@H]2[C@@H](O)C=C[C@H]3[C@H]1C5", "note": "[morphine, reference compound]", "values": [{"measurement": "effect on thermal hyperalgesia compared to vehicle or post injury baseline", "setting": "[2]; gabapentin (30 mg) intrathecal", "value": "significant efficacy"}, {"measurement": "Paw Withdrawal Latency (Sec ± SEM)", "setting": "[3]; RVM 60 ng/0.5μl with pretreatment (−20min) of naloxone (subcutaneous; 10mg/kg)", "value": "18.70** Sec"}]}
{"compound": "H-Tyr^1-DNle^2-Gly^3-Trp^4-Nle^5-Asp^6-Phe^7-NH2 [RSA 504]", "values": [{"measurement": "attenuation of mechanical hypersensitivity compared to vehicle", "setting": "[1]; 3 μg/5μL intrathecal", "value": "No significance"}, {"measurement": "attenuation of mechanical hypersensitivity compared to post-injury baseline", "setting": "[1]; 3 μg/5μL intrathecal, 15, 30 and 45 min post administration", "value": "Significant attenuation"}, {"measurement": "AUC, paw withdrawal threshold (mechanical)", "setting": "[1]; 3 μg/5μL intrathecal", "value": "32.53 ± 4.39"}, {"measurement": "attenuation of mechanical hypersensitivity compared to vehicle", "setting": "[1]; 10 μg/5μL and 30 μg/5μL intrathecal (RSA 504: 30 min; RSA 601: all time points)", "value": "significant attenuation"}, {"measurement": "AUC, paw withdrawal threshold (mechanical)", "setting": "[1]; 10 μg/5μL intrathecal (morphine 10 μg)", "value": "39.38 ± 3.17"}, {"measurement": "AUC, paw withdrawal threshold (mechanical)", "setting": "[1]; [15]", "value": "44.80 ± 4.93"}, {"measurement": "A50, antiallodynic dose response curve", "setting": "[1]; intrathecal, peak effect 30 min, day 7 after SNL, von Frey", "value": 4.67, "unit": "μg/5μL"}, {"measurement": "attenuation of thermal hyperalgesia compared to vehicle", "setting": "[2]; 1 μg/5μL intrathecal", "value": "did not produce a significant effect"}, {"measurement": "attenuation of thermal hyperalgesia compared to vehicle and post-injury baseline", "setting": "[2]; 10 μg/5μL and 30 μg/5μL intrathecal, 30 min time point", "value": "significantly attenuated"}, {"measurement": "AUC, paw withdrawal latency (thermal)", "setting": "[2]; 10 μg/5μL intrathecal", "value": "83.61 ± 6.40"}, {"measurement": "AUC, paw withdrawal latency (thermal)", "setting": "[2]; 30 μg/5μL intrathecal", "value": "111.10 ± 7.97"}, {"measurement": "A50, antihyperalgesic dose response curve", "setting": "[2]; intrathecal, peak effect 30 min, day 7 after SNL", "value": 6.09, "unit": "μg/5μL"}, {"measurement": "paw withdrawal latencies in sham animals", "setting": "[4]", "value": "significantly increased"}, {"measurement": "antinociceptive tolerance (day 7 A50 compared to day one)", "setting": "[5]; intrathecal administration over 7 days", "value": "not significantly different"}, {"measurement": "A50, reconstructed antihyperalgesic dose response curve, day 7", "setting": "[5]; intrathecal, 30 min, day 7 after 30 μg/5μL/day for 6 days (14 days after SNL)", "value": 6.45, "unit": "μg/5μL"}, {"measurement": "A50, antihyperalgesic dose response curve, day one", "setting": "[5]; intrathecal, 30 min, treatment day 1 (7 days after SNL)", "value": 5.89, "unit": "μg/5μL"}, {"measurement": "motor impairment or sedation on the rotarod", "setting": "[6]", "value": "did not result in motor impairment"}, {"measurement": "Paw Withdrawal Latency (Sec ± SEM)", "setting": "[3]; RVM 60 ng/0.5μl with pre-administration (−10min) of CCK-8sulf (RVM; 30 ng/0.5 μL)", "value": "22.35^† Sec"}, {"measurement": "effect on CCK-8 induced thermal hypersensitivity", "setting": "[3]; RVM administration, effect not significantly attenuated by naloxone", "value": "reversed the CCK-8 hypersensitivity"}, {"measurement": "pKi", "setting": "[7]", "value": 7.64}, {"measurement": "pKi", "setting": "[8]", "value": 7.57}, {"measurement": "pKi", "setting": "[9]", "value": 7.95}, {"measurement": "pKi", "setting": "[10]", "value": 7.80}, {"measurement": "in vitro activity in the MVD for delta opioid receptor activity", "setting": "[11]", "value": 23, "unit": "nM"}, {"measurement": "in vitro activity in GPI for mu opioid receptor activity", "setting": "[12]", "value": 210, "unit": "nM"}, {"measurement": "pEC50", "setting": "[13]; read-out: EC50 in GTP-γ-S binding assay at hDOR", "value": 8.26}, {"measurement": "Emax in GTP-γ-S binding assay at hDOR", "setting": "[13]", "value": 81, "unit": "nM"}, {"measurement": "pEC50", "setting": "[14]; read-out: EC50 in GTP-γ-S binding assay at MOR", "value": 9.33}, {"measurement": "Emax in GTP-γ-S binding assay at MOR", "setting": "[14]", "value": 110, "unit": "nM"}]}
